Assay [1] has as its target T1, 5-hydroxytryptamine receptor 6 (Homo sapiens, UniProt P50406). As to the kind of experiment: Inhibition of [3H]LSD binding to human 5-hydroxytryptamine 6 receptor expressed in HEK293 cells. Format: cell-based. An outline of the steps: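 Bound ligand collected on polyethylenimine-pretreated glass fiber filters, washed with 50 mM Tris Cl pH 7.4, counted by liquid scintillation. Nonspecific binding defined with 100 µM serotonin. Competition data fitted by LIGAND; triplicate determinations per point.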

For assay [2], the target named is T1, 5-hydroxytryptamine receptor 6. Put plainly: Agonist activity against cAMP accumulation in C6 cells expressing 5-hydroxytryptamine 6 receptor. Format: functional, cell-based. Particulars: Rattus norvegicus, filed as agonist.

The source of these data is ChEMBL document CHEMBL1145196, “Medicinal chemistry driven approaches toward novel and selective serotonin 5-HT6 receptor ligands” (J Med Chem, 2005).

T1 sequence (P50406 whole entry): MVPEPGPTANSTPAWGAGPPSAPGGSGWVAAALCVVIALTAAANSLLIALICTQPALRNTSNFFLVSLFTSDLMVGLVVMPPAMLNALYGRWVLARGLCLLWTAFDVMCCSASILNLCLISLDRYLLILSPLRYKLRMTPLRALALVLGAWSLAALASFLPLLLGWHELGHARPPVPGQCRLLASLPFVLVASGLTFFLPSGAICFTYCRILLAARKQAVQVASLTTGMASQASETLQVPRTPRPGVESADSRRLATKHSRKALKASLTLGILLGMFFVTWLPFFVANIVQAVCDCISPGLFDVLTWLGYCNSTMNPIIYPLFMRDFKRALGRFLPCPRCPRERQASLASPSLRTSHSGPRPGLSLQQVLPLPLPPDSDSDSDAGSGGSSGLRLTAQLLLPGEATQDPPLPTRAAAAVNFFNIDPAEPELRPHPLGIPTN

On to `CCN(CC)CCc1c[nH]c2ccc(NS(=O)(=O)c3sc4ccc(Cl)cc4c3C)cc12`, for which the Ki (as a rule, a measure of affinity in units of concentration, obtained from inhibition or displacement) in assay [1] was 0.3 nM. For the same molecule, the Activity result in assay [2] was “Agonist”.
As for `Cc1c(S(=O)(=O)Nc2ccc3[nH]cc(CCN(C)C)c3c2)sc2ccc(Cl)cc12`, the affinity in assay [1] corresponds to a Ki of 0.1 nM. Further, in assay [2], the Activity entry was “Agonist”.
